B1: tRNA (parent)
chain: GUUCCGUUGGCGUAAUGGUAACGCGUCUCCCUCCUAAGGAGAAGACUGCGGGUUCGAGUCCCGUACGGAACG

Fewer inactive variants are shown than the library holds.

In the data set the parent is B1. Nature of the data set: yeast fitness relative to wild type (ratio to wild type); higher = fitter; tRNA-Arg(CCU), competitive growth, 37 C, YPD. In short, it runs like this:
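For this measurement, the tRNA-Arg(CCU) gene was varied by chemical synthesis at a 3% per-site mutation rate across 69 sites, and each variant was placed at the native genomic locus in Saccharomyces cerevisiae. The pooled strains went through a 24-hour competition in YPD at 37°C in six parallel replicates, with amplicons from start and end populations read by 100-nucleotide paired-end sequencing. Darwinian fitness relative to wild type followed from the change in each genotype's frequency. Genotypes needed ≥ 100 starting reads, and estimates < 0.5 were set to 0.5.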
C55G C66U: the yeast fitness was determined as 0.585.

With A20U C34U G51C C60U, the yeast fitness is no more than 0.5.

For U3G C31G A43C G52A, the yeast fitness amounted to 0.595.

As to A21U C34U U35A G39A, the yeast fitness turned out to be 0.594.

As for G17A A65G, the yeast fitness was found to be 0.884.

On to C27G C29A C33A A43C, for which the yeast fitness is 0.574.

Take U13A G48C: the yeast fitness is 1.1.

As to G12A C22G A69U, the yeast fitness was 0.791.

G17A A43C C49U U54A G56C A65U A70C: the yeast fitness is 0.565.

For the variant U3A C24G C29U A36G, the yeast fitness worked out at 0.639.

For the variant U2A C33U A37C, the yeast fitness was 0.532.

C27U C33G A43G G48A G52A: the yeast fitness is no more than 0.5.

As for C4U C61G C62G, the yeast fitness is no more than 0.5.

Take C4U U8A A20G C24A G52C: the yeast fitness came out at 0.598.

C4A C11A C29G A40G: the yeast fitness came to 0.574.

As for A20G C33U C49G G50C, the yeast fitness was no more than 0.5.

For the variant U3C U13A C31U G41A C61G, the yeast fitness was no more than 0.5.

As to G48A C55U C60G, the yeast fitness was determined as 0.727.

Take C11U G48A: the yeast fitness came out at 0.972.

Turning to C4A C29U A65G, the yeast fitness is no more than 0.5.

A15G G25A C30A G52A: the yeast fitness amounted to 0.563.

C4U C11A C46U: the yeast fitness was 0.661.

As to G51C U64C, the yeast fitness worked out at 0.941.

Turning to A40G G63A, the yeast fitness was 0.819.

A15G C34U A42U U47A A57G: the yeast fitness was no more than 0.5.

As to C5G U13C C24U C49U, the yeast fitness amounted to 0.526.

Consider C24G A36G A45G C61A A70G, for which the yeast fitness is no more than 0.5.

As for G12A G18A A21U G41A, the yeast fitness turned out to be 0.877.

In the case of C5U A14C C46A, the yeast fitness came out at 0.548.

With C4U C5G C29U A65G, the yeast fitness is no more than 0.5.

Take U3A C31A C34A A37C G68C: the yeast fitness was no more than 0.5.

For the variant C5A G41A, the yeast fitness amounted to 0.873.

Take G10C C11U C30G G48A U54A: the yeast fitness was 0.693.

Take C11G C22G C27G C49U C62U: the yeast fitness was no more than 0.5.

With G10C G18C C24U C66U, the yeast fitness was no more than 0.5.

For C11U A70U, the yeast fitness is 0.88.

For the variant C33G G56C, the yeast fitness is 0.679.

As for C29G C49A C55A C61U, the yeast fitness is no more than 0.5.

U7A C31G: the yeast fitness was 0.78.

Consider U3C G25A G68C A69G, for which the yeast fitness is 1.08.

Consider C5U U13C U19A A21U C24A U54C U59C C66G, for which the yeast fitness is no more than 0.5.

Take C4U G17A U19G A21G A43G G63A: the yeast fitness was no more than 0.5.

Turning to G12C U16A C49G, the yeast fitness is 0.593.

For C4A C30G A40U C60G G63C, the yeast fitness is no more than 0.5.

As to U32C C33U A70G, the yeast fitness was determined as 0.681.

For the variant A40C C66G, the yeast fitness amounted to 0.669.

On to U28C A37G, for which the yeast fitness came to 0.724.

Regarding U2C G68A, the yeast fitness is 0.762.

C4A C22U U28C: the yeast fitness was no more than 0.5.

For C5G U28G G58C C62U G63C U64G, the yeast fitness amounted to 0.628.

For C4A C5A U35C G44A G48C C55G A69U, the yeast fitness was no more than 0.5.

G23A G68U: the yeast fitness was determined as 0.641.

For A36G A42C, the yeast fitness turned out to be 0.976.

Turning to G10A U54C, the yeast fitness was determined as 0.643.

A20U C24G A45G U53A: the yeast fitness was no more than 0.5.

For the variant U3A C5A C30G G38C C60G, the yeast fitness is no more than 0.5.

In the case of C30G C61G, the yeast fitness was 0.697.

G6C G10A U16G C31A: the yeast fitness is no more than 0.5.

Regarding G50C U53A A57U A65U, the yeast fitness was 0.57.

For A15G C27A G44A C62U A65U, the yeast fitness is no more than 0.5.

C5U G10A C46A: the yeast fitness is no more than 0.5.

For A15G G48C C61A, the yeast fitness was no more than 0.5.

Take C11U C34U G38A G44C C66U: the yeast fitness was no more than 0.5.

Regarding U32G C33G, the yeast fitness amounted to 0.59.

In the case of C11G A20U C22G A43C, the yeast fitness was no more than 0.5.

With A20G C24U C33U A43C, the yeast fitness is no more than 0.5.

G41A G52A: the yeast fitness is 0.79.

As to C4A G6A C11A C22U C29U C55A, the yeast fitness is no more than 0.5.

In the case of C5G A15G A42C, the yeast fitness is 0.544.

Consider U7C U47C C62G, for which the yeast fitness is no more than 0.5.

In the case of U2G A14G A15U G25C C49U, the yeast fitness is no more than 0.5.

For G9C A20U U28A A42U G48A, the yeast fitness is no more than 0.5.

Turning to G6A A36U G56A C66U, the yeast fitness was no more than 0.5.

Turning to A21C C24U C29U A36C, the yeast fitness was no more than 0.5.

C4G C27A G48A: the yeast fitness was determined as 0.571.

For G10C A36G A57U, the yeast fitness was no more than 0.5.

Regarding C11U A37C, the yeast fitness was 0.724.

Take C24U G25C C30U A45U C49G A65U: the yeast fitness was no more than 0.5.

With U7A C49G G50C C62U, the yeast fitness was no more than 0.5.

For the variant A15G C24G C29U C34G U35C C46G A65G, the yeast fitness was no more than 0.5.

On to C4U C61A, for which the yeast fitness was found to be 0.667.

For C11U A57G, the yeast fitness stood at 0.816.

In the case of U3A C11G A14C C24G, the yeast fitness was 0.653.

G17C A21U A57U: the yeast fitness was 0.564.

C31G A40U A45U C62A: the yeast fitness is 0.591.

In the case of A14U C27U C33U G51A G67A, the yeast fitness was no more than 0.5.

Turning to C5U C24U A42C A57U, the yeast fitness was 0.534.

Regarding U2A U28C G41C U54A, the yeast fitness was determined as 0.56.

For the variant C46U C49U, the yeast fitness worked out at 0.98.

With C34A U35A C49A C55U, the yeast fitness is no more than 0.5.

Consider C5G C11U A42G C49U A70U, for which the yeast fitness was 0.588.

On to G18A G23C C30G A36U C60G, for which the yeast fitness is no more than 0.5.

With G17C C55A C60A, the yeast fitness came to 0.716.

Consider G9A U28A C62U G68A, for which the yeast fitness was no more than 0.5.

As to C29U C33U U54A G56A, the yeast fitness was no more than 0.5.

As for G6A A45U G51A, the yeast fitness is no more than 0.5.

As to G17C C22A C24G U28C C33A, the yeast fitness was no more than 0.5.

Turning to C4G A14G G63A, the yeast fitness is no more than 0.5.

With U7C U35C G52A, the yeast fitness is no more than 0.5.

For C11G A14G G18C A20U C33U C62U G63A, the yeast fitness is no more than 0.5.

As to C5A G17A C49G, the yeast fitness turned out to be 0.532.

On to U32G A70G, for which the yeast fitness came out at 0.628.

Take U7A A20U G23C U26A C33A A57U: the yeast fitness is no more than 0.5.

G9A G17C G52A C55A: the yeast fitness was no more than 0.5.

On to A15G G50A A57G, for which the yeast fitness turned out to be 0.584.

With G18A U19A C61G, the yeast fitness was no more than 0.5.

As for A14U A15C C31G A43U A70G, the yeast fitness turned out to be 0.556.

Consider U8C G38C, for which the yeast fitness is 0.799.

As for C46G U54C, the yeast fitness turned out to be 0.697.

As to U7A G10A A20C C29A U54A C55U, the yeast fitness is no more than 0.5.

As to U54A U59C U64C, the yeast fitness was no more than 0.5.

G23C C27U A45G G52A G58A: the yeast fitness is no more than 0.5.

On to C24G C61G C62U C66U, for which the yeast fitness is no more than 0.5.

For A14C C27G U35C C46G A65G, the yeast fitness was no more than 0.5.

Turning to U53G A57U, the yeast fitness was 0.626.

For A15G U28C U35A G38A C46G C62U, the yeast fitness came to 0.718.

Consider U3C A15G C49G, for which the yeast fitness is 0.556.

Turning to A14C A20C C33G A65G, the yeast fitness was no more than 0.5.

With U3G C46G G52C, the yeast fitness was no more than 0.5.

In the case of G10A U32G C66A, the yeast fitness was no more than 0.5.

With U19C A20C C31G C49G, the yeast fitness was no more than 0.5.

Turning to C46A C55A G63A, the yeast fitness turned out to be 0.575.

Take C11U U28C C29G: the yeast fitness was determined as 0.541.

As to C30A G50A G56A, the yeast fitness was 0.742.

Consider U8G G39C U59G C66U, for which the yeast fitness is no more than 0.5.

C27U G38A C66A: the yeast fitness is 0.645.

As to C4U C31U A69C, the yeast fitness is 0.669.

Turning to U2A U16A C49A G50A G68C, the yeast fitness is no more than 0.5.

In the case of G9C U13C A43U, the yeast fitness was found to be 0.618.

On to C34A A36U C55G C66A, for which the yeast fitness is no more than 0.5.

For the variant C4G G6C C29G G63C, the yeast fitness is no more than 0.5.

In the case of C22A C30A C31U G68C, the yeast fitness was no more than 0.5.

For the variant C4G C24U U32G A40U U64G, the yeast fitness was no more than 0.5.

For the variant C5G C29A U32G, the yeast fitness is no more than 0.5.

C5G C61U A65U: the yeast fitness amounted to 0.557.

As for U7A A21C U32C, the yeast fitness is no more than 0.5.

For the variant A43C C49U C66U, the yeast fitness was 0.718.

Regarding G23A C29G C30G C49A G56C C61U, the yeast fitness amounted to 0.702.

For U26C G41C C46A, the yeast fitness came to 0.627.

Regarding G10C U32C A42C, the yeast fitness is no more than 0.5.

C30U A65U: the yeast fitness was found to be 0.876.

Consider U2A G9A U13A C24A A45C, for which the yeast fitness is 0.536.

A20U U26A A65C G67C: the yeast fitness was 0.563.

Consider G68U A69G, for which the yeast fitness is 0.998.

Consider U3C A40G, for which the yeast fitness was found to be 0.929.

In the case of C22A C46A, the yeast fitness worked out at 0.83.

C5G A15G U16A A20G U28A C30A C33A A36U G63A A69C: the yeast fitness was no more than 0.5.

With U3G G12A C27A C29G U53A C60A A69C, the yeast fitness is no more than 0.5.

Turning to C11G U28A G39A G48A C61G C66G, the yeast fitness amounted to 0.561.

In the case of C4U U35A A36U C61U, the yeast fitness was no more than 0.5.

Take A14G G17C C55A: the yeast fitness was no more than 0.5.

Take U2G U7C U28A: the yeast fitness is no more than 0.5.

On to C34U A36G C66A, for which the yeast fitness was no more than 0.5.

For the variant G39C G51A, the yeast fitness came to 0.739.

With C22U A42G C55G, the yeast fitness was determined as 0.567.

Consider C24U A36C A43U A69U, for which the yeast fitness was found to be 0.517.

For A14C C60A, the yeast fitness was determined as 0.589.

A14C C61U A65C: the yeast fitness was no more than 0.5.

As for U26G C46G C55G, the yeast fitness is no more than 0.5.

As for U16G C27G C49A C60A, the yeast fitness was no more than 0.5.

With C11A C30U C49A, the yeast fitness was no more than 0.5.

As to A36G A43U, the yeast fitness worked out at 1.01.

Consider C27U A36C G68C, for which the yeast fitness was determined as 0.602.

U26A C31A A37U A43U: the yeast fitness is no more than 0.5.

In the case of C24G C27U C33U G48A G50C G68A, the yeast fitness was no more than 0.5.

As for C61U, the yeast fitness is 1.01.

Consider C11G U26A C31A G44C C62A, for which the yeast fitness was no more than 0.5.

Source of the values: the RNAGym collection of RNA variant scans (doi:10.1126/science.aae0568).
